pIC50, pKd: −log10 of the molar value. The source made the active and inactive calls. The rule behind the calls is not given here.
Legend:
[1] = biological target: T1, Epidermal growth factor receptor (Homo sapiens, UniProt P00533); assay: Inhibition of EGFR after 1.5 hr by FRET assay
[2] = biological target: T2, Epidermal growth factor receptor (Homo sapiens, UniProt P00533, T790M); assay: Inhibition of EGFR T790M mutant after 1.5 hr by FRET assay; assay type: protein assay
[3] = biological target: T3, Epidermal growth factor receptor (Homo sapiens, UniProt P00533, L858R); assay: Inhibition of EGFR L858R mutant after 1.5 hr by FRET assay; assay type: protein assay
T3 sequence (P00533 25-1210 L858R limits assumed): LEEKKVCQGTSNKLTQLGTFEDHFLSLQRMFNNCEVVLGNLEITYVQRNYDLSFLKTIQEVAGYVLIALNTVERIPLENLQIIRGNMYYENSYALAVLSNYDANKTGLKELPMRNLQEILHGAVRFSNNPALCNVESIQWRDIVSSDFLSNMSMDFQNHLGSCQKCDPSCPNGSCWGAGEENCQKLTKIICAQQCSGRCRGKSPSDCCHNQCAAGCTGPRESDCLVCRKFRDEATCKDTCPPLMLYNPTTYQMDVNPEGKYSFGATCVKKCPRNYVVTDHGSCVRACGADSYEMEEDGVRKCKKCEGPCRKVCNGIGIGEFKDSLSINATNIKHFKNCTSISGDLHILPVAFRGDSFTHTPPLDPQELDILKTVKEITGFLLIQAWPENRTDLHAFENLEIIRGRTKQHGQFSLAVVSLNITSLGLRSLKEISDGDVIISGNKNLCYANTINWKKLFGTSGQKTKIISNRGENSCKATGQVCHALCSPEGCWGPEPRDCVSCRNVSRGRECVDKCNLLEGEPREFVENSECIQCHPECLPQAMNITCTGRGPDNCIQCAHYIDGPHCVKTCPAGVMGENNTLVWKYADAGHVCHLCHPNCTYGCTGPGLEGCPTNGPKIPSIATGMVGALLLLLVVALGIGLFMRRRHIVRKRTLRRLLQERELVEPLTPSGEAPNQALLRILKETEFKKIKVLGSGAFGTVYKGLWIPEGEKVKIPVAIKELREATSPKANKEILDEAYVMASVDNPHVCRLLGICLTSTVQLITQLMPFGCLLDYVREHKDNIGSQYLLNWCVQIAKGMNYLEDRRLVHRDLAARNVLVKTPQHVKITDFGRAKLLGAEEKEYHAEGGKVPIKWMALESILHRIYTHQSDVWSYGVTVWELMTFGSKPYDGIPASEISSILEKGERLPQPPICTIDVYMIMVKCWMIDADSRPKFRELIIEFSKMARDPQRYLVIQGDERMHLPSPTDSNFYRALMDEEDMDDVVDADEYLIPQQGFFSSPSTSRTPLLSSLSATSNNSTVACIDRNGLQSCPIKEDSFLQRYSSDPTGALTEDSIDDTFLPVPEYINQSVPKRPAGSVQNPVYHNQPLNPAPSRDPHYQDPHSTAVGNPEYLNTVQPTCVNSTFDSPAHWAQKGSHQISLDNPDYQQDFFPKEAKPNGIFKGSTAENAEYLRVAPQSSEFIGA

[4] = biological target: T4, Epidermal growth factor receptor (Homo sapiens, UniProt P00533, L861Q); assay: Inhibition of EGFR L861Q mutant after 1.5 hr by FRET assay; assay type: protein assay
T4 sequence (P00533 25-1210 L861Q limits assumed): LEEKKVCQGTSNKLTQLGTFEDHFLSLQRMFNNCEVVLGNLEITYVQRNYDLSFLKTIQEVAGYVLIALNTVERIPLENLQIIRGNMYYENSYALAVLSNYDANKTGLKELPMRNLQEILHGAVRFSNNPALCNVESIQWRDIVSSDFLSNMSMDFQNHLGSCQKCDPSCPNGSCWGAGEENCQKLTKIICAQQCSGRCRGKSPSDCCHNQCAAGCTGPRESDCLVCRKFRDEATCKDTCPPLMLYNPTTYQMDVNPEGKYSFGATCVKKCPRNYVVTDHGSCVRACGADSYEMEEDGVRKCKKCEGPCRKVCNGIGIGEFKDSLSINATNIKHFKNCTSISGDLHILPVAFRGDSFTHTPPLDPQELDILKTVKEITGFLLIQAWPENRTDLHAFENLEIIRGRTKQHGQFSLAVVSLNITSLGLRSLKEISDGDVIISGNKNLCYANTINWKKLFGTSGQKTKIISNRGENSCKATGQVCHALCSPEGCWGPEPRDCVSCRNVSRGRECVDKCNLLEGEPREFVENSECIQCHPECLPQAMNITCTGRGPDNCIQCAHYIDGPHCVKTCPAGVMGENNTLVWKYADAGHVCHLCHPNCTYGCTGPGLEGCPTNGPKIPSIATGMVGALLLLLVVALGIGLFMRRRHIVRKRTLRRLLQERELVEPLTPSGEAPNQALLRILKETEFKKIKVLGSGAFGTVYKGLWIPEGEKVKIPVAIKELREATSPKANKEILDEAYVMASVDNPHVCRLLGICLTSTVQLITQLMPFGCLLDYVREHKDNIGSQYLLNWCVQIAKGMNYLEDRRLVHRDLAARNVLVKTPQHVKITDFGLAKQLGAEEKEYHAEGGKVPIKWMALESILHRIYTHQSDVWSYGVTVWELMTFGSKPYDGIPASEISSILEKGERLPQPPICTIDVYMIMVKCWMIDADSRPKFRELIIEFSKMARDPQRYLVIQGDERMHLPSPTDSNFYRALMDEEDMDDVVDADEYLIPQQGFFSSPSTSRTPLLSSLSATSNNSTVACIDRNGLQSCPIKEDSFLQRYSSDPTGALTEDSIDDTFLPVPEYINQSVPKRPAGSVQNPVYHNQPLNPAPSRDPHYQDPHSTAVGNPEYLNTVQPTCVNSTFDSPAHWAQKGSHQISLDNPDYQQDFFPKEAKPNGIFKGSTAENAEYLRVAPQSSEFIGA

[5] = biological target: T5, Epidermal growth factor receptor (Homo sapiens, UniProt P00533, L858R/T790M); assay: Inhibition of EGFR L858R/T790M mutant after 1.5 hr by FRET assay; assay type: protein assay
[6] = biological target: T1, Epidermal growth factor receptor; assay: Binding affinity to EGFR
[7] = biological target: T2, Epidermal growth factor receptor; assay: Binding affinity to EGFR T790M mutant
[8] = biological target: T3, Epidermal growth factor receptor; assay: Binding affinity to EGFR L858R mutant
[9] = biological target: T4, Epidermal growth factor receptor; assay: Binding affinity to EGFR L861Q mutant
[10] = biological target: T5, Epidermal growth factor receptor; assay: Binding affinity to EGFR L858R/T790M mutant
[11] = biological target: Tyrosine-protein kinase Blk (Homo sapiens) (UniProt P51451); assay: Binding affinity to BLK at 100 nM
[12] = biological target: Tyrosine-protein kinase BTK (Homo sapiens) (UniProt Q06187); assay: Binding affinity to BTK at 100 nM
[13] = biological target: Receptor tyrosine-protein kinase erbB-2 (Homo sapiens) (UniProt P04626); assay: Binding affinity to ErbB2 at 100 nM
[14] = biological target: Receptor tyrosine-protein kinase erbB-4 (Homo sapiens) (UniProt Q15303); assay: Binding affinity to ErbB4 at 100 nM
[15] = biological target: Cyclin-G-associated kinase (Homo sapiens) (UniProt O14976); assay: Binding affinity to GAK at 100 nM
[16] = biological target: Tyrosine-protein kinase TXK (Homo sapiens) (UniProt P42681); assay: Binding affinity to TXK at 100 nM
A549 = assay: Antiproliferative activity against human A549 cells expressing wild type EGFR coexpressing k-Ras mutant after 72 hrs by MTS assay; settings: A549, 72 h
[17] = Antiproliferative activity against human HL7702 cells expressing wilt type EGFR after 72 hrs by MTS assay; settings: L02, 72 h
HCC827 [18] = assay: Induction of Cell cycle arrest in human HCC827 cells harboring EGFR del E746-A750 mutant assessed as G1 phase cells after 24 hrs by flow cytometry assay; assay type: functional, cell-based
Outline: (§1)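 Cells in six-well plates serum-starved 24 h to synchronize in G0−G1, then treated at indicated concentrations for 24 h. Lightly trypsinized and cell-cycle distribution analysed by flow cytometry.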

NCI-H1975 [19] = assay: Induction of Cell cycle arrest in human NCI-H1975 cells harboring EGFR L858R/T790M mutant assessed as G1 phase cells after 24 hrs by flow cytometry assay; assay type: functional, cell-based; outline: as §1
NCI-H1975 [20] = assay: Antiproliferative activity against human NCI-H1975 cells harboring EGFR L858R/T790M mutant assessed as inhibition of colony formation after 9 days by crystal violet staining; assay type: functional, cell-based
Outline: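 H1975 cells seeded at 500 cells per 6-cm dish and grown 24 h, then treated at 0.1 to 10 nM. Medium with compound replaced every 3 days. After 9 days, fixed with 4% formaldehyde and stained with 0.2% crystal violet.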

[21] = Cytotoxicity against human HLF1 cells after 72 hrs by MTS assay; assay type: cell-based; settings: hlf1, 72 h
Outline: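 MTS proliferation read-out at 490 nm after 72 h exposure, cell number set to give absorbance 1.3−2.2. Six concentrations, 0.1 nM to 10 μM, at least six parallels each, repeated at least four times. IC50 from nonlinear sigmoidal dose−response fit.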

NCI-H1975 [22] = assay: Antitumor activity against human NCI-H1975 cells xenografted in SCID mouse at 10 mg/kg, po administered qd for 14 days relative to control; assay type: functional, organism-based; design: dose 10 mg/kg
Outline: (§2)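 Six-week-old SCID mice inoculated s.c. in the right flank with H1975 cells (2 × 10⁶/mouse). At mean tumour volume 380−420 mm³ (10−12 days), randomized n = 6/group. Oral dosing daily for 14 days, 0.1 mL/20 g, vehicle as control. Tumours measured every other day by caliper, volume = W²(L/2). Body weight monitored. Significance p < 0.05 versus vehicle.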

NCI-H1975 [23] = assay: Antitumor activity against human NCI-H1975 cells xenografted in SCID mouse at 30 mg/kg, po administered qd for 14 days relative to control; assay type: functional, organism-based; design: dose 30 mg/kg; outline: as §2
[24] = Toxicity in SCID mouse assessed as mortality at 10 mg/kg, po administered qd for 14 days relative to control; assay type: organism-based; design: dose 10 mg/kg, route oral; settings: in vivo, read-out: Activity
Outline: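 Six-week-old SCID mice bearing subcutaneous H1975 NSCLC xenografts (2 × 10⁶ cells, right flank) were randomized at 380−420 mm³ average tumour volume (10−12 days post implantation), n = 6/group. They were dosed orally once daily for 14 days with vehicle or compound (10 or 30 mg/kg; 0.1 mL/20 g body weight). Mortality and body weight were tracked during treatment against vehicle controls.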

Mus musculus = assay: Toxicity in SCID mouse assessed as weight loss at 10 mg/kg, po administered qd for 14 days relative to control; assay type: organism-based; design: dose 10 mg/kg, route oral; settings: in vivo, 336 h; outline: as §2
HCC827 [25] = assay: Induction of apoptosis in human HCC827 cells harboring EGFR del E746-A750 mutant after 48 hrs by flow cytometry assay
NCI-H1975 [26] = assay: Induction of apoptosis in human NCI-H1975 cells harboring EGFR L858R/T790M mutant after 48 hrs by flow cytometry assay
[27] = biological target: Cytoplasmic tyrosine-protein kinase BMX (Homo sapiens) (UniProt P51813); assay: Binding affinity to BMX
Outline: (§3)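 Ambit KINOMEscan binding assay. Binding for 1 h at r.t. Unbound kinase captured on immobilized affinity ligand and quantified by qPCR.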

[28] = biological target: Tyrosine-protein kinase JAK3 (Homo sapiens) (UniProt P52333); assay: Binding affinity to JAK3; outline: as §3
[29] = test system: Mast/stem cell growth factor receptor Kit (Homo sapiens), P10721 [V559D]; assay: Binding affinity to KIT V559D mutant; outline: as §3
[30] = biological target: Tyrosine-protein kinase Lck (Homo sapiens) (UniProt P06239); assay: Binding affinity to LCK; outline: as §3
[31] = biological target: Mitogen-activated protein kinase kinase kinase 15 (Homo sapiens) (UniProt Q6ZN16); assay: Binding affinity to MAP3K15; outline: as §3
[32] = biological target: Platelet-derived growth factor receptor beta (Homo sapiens) (UniProt P09619); assay: Binding affinity to PDGFRbeta; outline: as §3
[33] = biological target: Tyrosine-protein kinase Tec (Homo sapiens) (UniProt P42680); assay: Binding affinity to TEC; outline: as §3
[34] = biological target: Activated CDC42 kinase 1 (Homo sapiens) (UniProt Q07912); assay: Binding affinity to TNK2; outline: as §3

T2 sequence (P00533 25-1210 T790M limits assumed): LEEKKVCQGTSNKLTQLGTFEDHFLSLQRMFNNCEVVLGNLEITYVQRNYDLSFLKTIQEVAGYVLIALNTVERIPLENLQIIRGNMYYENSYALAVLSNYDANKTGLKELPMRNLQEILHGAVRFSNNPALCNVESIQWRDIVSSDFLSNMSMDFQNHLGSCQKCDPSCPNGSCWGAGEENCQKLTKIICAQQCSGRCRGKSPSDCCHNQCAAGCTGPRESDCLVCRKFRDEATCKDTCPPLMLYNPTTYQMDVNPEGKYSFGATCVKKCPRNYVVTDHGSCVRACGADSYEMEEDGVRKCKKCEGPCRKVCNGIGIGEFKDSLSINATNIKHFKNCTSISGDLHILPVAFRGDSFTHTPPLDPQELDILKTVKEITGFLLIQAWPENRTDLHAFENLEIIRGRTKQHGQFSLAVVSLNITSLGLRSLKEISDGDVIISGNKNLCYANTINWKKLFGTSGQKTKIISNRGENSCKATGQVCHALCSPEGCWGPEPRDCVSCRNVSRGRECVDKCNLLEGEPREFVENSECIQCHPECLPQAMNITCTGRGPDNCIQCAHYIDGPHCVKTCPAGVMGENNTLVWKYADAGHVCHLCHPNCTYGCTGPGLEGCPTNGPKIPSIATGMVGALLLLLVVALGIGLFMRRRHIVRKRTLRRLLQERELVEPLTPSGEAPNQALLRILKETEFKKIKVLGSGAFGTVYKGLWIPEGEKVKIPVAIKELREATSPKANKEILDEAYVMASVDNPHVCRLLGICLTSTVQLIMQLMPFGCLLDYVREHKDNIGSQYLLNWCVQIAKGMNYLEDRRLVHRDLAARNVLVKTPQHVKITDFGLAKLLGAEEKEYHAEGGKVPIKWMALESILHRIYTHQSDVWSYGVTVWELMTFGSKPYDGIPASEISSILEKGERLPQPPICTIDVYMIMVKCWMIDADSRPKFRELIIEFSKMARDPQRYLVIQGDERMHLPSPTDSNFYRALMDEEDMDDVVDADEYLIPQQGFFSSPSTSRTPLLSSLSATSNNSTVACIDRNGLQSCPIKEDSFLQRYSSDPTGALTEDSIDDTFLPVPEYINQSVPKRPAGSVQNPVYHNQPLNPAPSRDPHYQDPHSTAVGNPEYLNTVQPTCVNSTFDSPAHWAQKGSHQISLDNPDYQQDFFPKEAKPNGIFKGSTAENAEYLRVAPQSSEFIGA
T1 sequence (P00533 whole entry): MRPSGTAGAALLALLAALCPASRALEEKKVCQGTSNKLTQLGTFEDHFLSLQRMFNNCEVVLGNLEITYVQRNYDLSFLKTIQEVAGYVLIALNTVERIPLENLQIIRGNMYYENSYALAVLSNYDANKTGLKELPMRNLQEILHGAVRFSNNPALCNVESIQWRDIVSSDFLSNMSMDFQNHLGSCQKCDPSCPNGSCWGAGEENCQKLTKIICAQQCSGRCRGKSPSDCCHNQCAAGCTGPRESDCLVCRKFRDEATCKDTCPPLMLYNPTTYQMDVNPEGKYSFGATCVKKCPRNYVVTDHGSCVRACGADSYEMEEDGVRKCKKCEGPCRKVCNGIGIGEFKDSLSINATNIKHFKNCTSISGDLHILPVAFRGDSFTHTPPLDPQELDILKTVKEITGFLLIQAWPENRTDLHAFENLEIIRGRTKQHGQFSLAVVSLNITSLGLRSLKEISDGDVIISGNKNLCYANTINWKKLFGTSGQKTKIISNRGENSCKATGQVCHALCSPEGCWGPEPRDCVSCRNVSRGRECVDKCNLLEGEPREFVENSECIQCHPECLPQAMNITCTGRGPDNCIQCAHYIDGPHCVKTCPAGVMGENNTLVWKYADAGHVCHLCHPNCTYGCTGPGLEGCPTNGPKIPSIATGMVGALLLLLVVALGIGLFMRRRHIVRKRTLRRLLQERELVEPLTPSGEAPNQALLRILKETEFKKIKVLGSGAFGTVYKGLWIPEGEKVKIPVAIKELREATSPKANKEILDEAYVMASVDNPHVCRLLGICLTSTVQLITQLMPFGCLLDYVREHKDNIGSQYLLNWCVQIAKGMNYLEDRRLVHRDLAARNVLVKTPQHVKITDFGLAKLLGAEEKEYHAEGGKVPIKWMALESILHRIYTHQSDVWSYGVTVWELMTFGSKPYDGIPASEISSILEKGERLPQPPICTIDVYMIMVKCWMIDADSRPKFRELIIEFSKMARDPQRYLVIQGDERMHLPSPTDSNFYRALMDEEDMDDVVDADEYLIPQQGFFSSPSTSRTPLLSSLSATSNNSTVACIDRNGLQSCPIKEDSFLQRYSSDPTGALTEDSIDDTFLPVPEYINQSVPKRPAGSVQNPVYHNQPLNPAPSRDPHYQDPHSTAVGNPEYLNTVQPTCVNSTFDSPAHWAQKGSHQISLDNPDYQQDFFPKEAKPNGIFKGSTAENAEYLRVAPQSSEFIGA

C=CC(=O)Nc1cccc(N2C(=O)N(Cc3ccccc3)Cc3cnc(Nc4ccc(N5CCN(C)CC5)cc4OC)nc32)c1
pIC50 [1]: 9.54
pIC50 [2]: 9.17
pIC50 [3]: 9.42
pIC50 [4]: 9.14
pIC50 [5]: 9.03
pKd [6]: 8.92
pKd [7]: 9.54
pKd [8]: 8.89
pKd [9]: 9.17
pKd [10]: 9.52
Activity [11]: Active
Activity [12]: Active
Activity [13]: Active
Activity [14]: Active
Activity [15]: Active
Activity [16]: Active
pIC50 (A549): 5.58
pIC50 [17]: 5.62
Activity (HCC827 [18]): Active
Activity (NCI-H1975 [19]): Active
inhibition (NCI-H1975 [20]): Dose-dependent effect
Activity [21]: Non-toxic
Activity (NCI-H1975 [22]): inactive
Activity (NCI-H1975 [23]): Active
mortality at 336 h [24]: < 5%
Activity (Mus musculus): < 5%
Activity (HCC827 [25]): Active
Activity (NCI-H1975 [26]): Active

C=CC(=O)Nc1cccc(N2C(=O)N(c3ccccc3)Cc3cnc(Nc4ccc(N5CCN(C)CC5)cc4OC)nc32)c1
pIC50 [1]: 9.52
pIC50 [2]: 9.29
pIC50 [3]: 9.34
pIC50 [4]: 9.03
pIC50 [5]: 9.01
Activity [27]: Active
Activity [28]: Active
Activity [29]: Active
Activity [30]: Active
Activity [31]: Active
Activity [32]: Active
Activity [33]: Active
Activity [34]: Active
pIC50 (A549): 5.55
pIC50 [17]: 5.40
Activity (HCC827 [18]): Active
Activity (NCI-H1975 [19]): Active
inhibition (NCI-H1975 [20]): Dose-dependent effect
Activity [21]: Non-toxic
Activity (HCC827 [25]): Active
Activity (NCI-H1975 [26]): Active
